# Measurements published in ChEMBL document CHEMBL2346638, “Secondary amines containing one aromatic nitro group: preparation, nitrosation, sustained nitric oxide release, and the synergistic effects of released nitric oxide and an arginase inhibitor on vascular smooth muscle cell proliferation” (Bioorg Med Chem, 2013).
# Activity calls are given as the source filed them. The rule behind the calls is not given here.
# Tested on: HASMC
# Assay: Induction of nitric oxide release in HASMC at 5 to 20 uM after 60 mins by DAF-FM DA assay
# Format: functional, cell-based
# Details: Homo sapiens
row,SMILES,Activity
1,CCCCCCCCCN(N=O)c1cccc(N(CCCCCCCCC)N=O)c1[N+](=O)[O-],Active
2,CCCCCCCCN(N=O)c1ccc([N+](=O)[O-])c(N(CCCCCCCC)N=O)c1,Active
3,CCCCCCN(N=O)c1ccc([N+](=O)[O-])c(N(CCCCCC)N=O)c1,Active
4,CCCCCCCN(N=O)c1ccc([N+](=O)[O-])c(N(CCCCCCC)N=O)c1,Active
5,CCCCCCCCCCN(N=O)c1cccc(N(CCCCCCCCCC)N=O)c1[N+](=O)[O-],Active
6,CCCCCCCCN(N=O)c1cccc(N(CCCCCCCC)N=O)c1[N+](=O)[O-],Active
7,CCCCCCCCCCN(N=O)c1ccc([N+](=O)[O-])c(N(CCCCCCCCCC)N=O)c1,Active
8,CCCCCCCCCN(N=O)c1ccc([N+](=O)[O-])c(N(CCCCCCCCC)N=O)c1,Active
9,CCCCCCN(N=O)c1cccc(N(CCCCCC)N=O)c1[N+](=O)[O-],Active

# Tested on: not listed separately
# Assay: Induction of nitric oxide release in phosphate buffered saline up to 20 days by Griess reagent test in presence of glutathione
# Format: physicochemical
# Details: buffer, 480 h
# Outline: (§1)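 The same protocol was used in 1X PBS containing 5 mM reduced glutathione: donor at 0.0125 M, room temperature, timed aliquots over about 20 days. Supernatants were mixed with Griess reagent and absorbance read at 550 nm; no new calibration was needed.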
row,SMILES,Activity [%]
1,CCCCCCN(N=O)c1ccc([N+](=O)[O-])c(N(CCCCCC)N=O)c1,0.84
2,CCCCCCCCCCN(N=O)c1cccc(N(CCCCCCCCCC)N=O)c1[N+](=O)[O-],1.9
3,CCCCCCCCN(N=O)c1cccc(N(CCCCCCCC)N=O)c1[N+](=O)[O-],1.32
4,CCCCCCCCCN(N=O)c1ccc([N+](=O)[O-])c(N(CCCCCCCCC)N=O)c1,1.29

# Tested on: not listed separately
# Assay: Nitrosation of the compound in glacial acetic acid/tetrahydrofuran after 24 to 48 hrs by IR spectroscopy analysis
# Format: physicochemical
# Details: not given
row,SMILES,Activity [%]
1,CCCCCCCCCN(N=O)c1cccc(N(CCCCCCCCC)N=O)c1[N+](=O)[O-],100
2,CCCCCCCCCCN(N=O)c1cccc(N(CCCCCCCCCC)N=O)c1[N+](=O)[O-],100
3,CCCCCCCCN(N=O)c1cccc(N(CCCCCCCC)N=O)c1[N+](=O)[O-],100
4,CCCCCCN(N=O)c1cccc(N(CCCCCC)N=O)c1[N+](=O)[O-],100

# Tested on: not listed separately
# Assay: Half life of the compound
# Format: physicochemical
# Details: not given
# Outline: (§2)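 Nitrosated compound was stirred in 1X PBS at 0.0125 M (0.0250 M NO) at room temperature. Aliquots were taken hourly to 12 h, every 4 h to 24 h, every 8 h to 48 h, then every 24 h. Aliquots were centrifuged and triplicate supernatants mixed with Griess reagent for 5 min. Absorbance at 550 nm was plotted against time.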
row,SMILES,half-life [h]
1,CCCCCCCCCN(N=O)c1cccc(N(CCCCCCCCC)N=O)c1[N+](=O)[O-],80
2,CCCCCCCCN(N=O)c1ccc([N+](=O)[O-])c(N(CCCCCCCC)N=O)c1,83
3,CCCCCCN(N=O)c1ccc([N+](=O)[O-])c(N(CCCCCC)N=O)c1,105
4,CCCCCCCN(N=O)c1ccc([N+](=O)[O-])c(N(CCCCCCC)N=O)c1,87
5,CCCCCCCCCCN(N=O)c1cccc(N(CCCCCCCCCC)N=O)c1[N+](=O)[O-],62
6,CCCCCCCCN(N=O)c1cccc(N(CCCCCCCC)N=O)c1[N+](=O)[O-],93
7,CCCCCCCCCCN(N=O)c1ccc([N+](=O)[O-])c(N(CCCCCCCCCC)N=O)c1,60
8,CCCCCCCCCN(N=O)c1ccc([N+](=O)[O-])c(N(CCCCCCCCC)N=O)c1,69
9,CCCCCCN(N=O)c1cccc(N(CCCCCC)N=O)c1[N+](=O)[O-],140

# Tested on: HASMC
# Assay: Antiproliferative activity against HASMC at 20 uM after 96 hrs by MTT assay in presence of S-2-amino-6-boronic acid
# Format: functional, cell-based
# Details: Homo sapiens
# Outline: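 HASMCs were induced with LPS (50 µg/mL) and IFN-γ (50 ng/mL) for 6 h at 37 °C. Cytokines were removed and cells were treated with 5 mM ABH plus donor (20 µM) in SMC medium for 48 h at 37 °C. A second dose was added, followed by a further 48 h. Readout was MTT absorbance at 570 nm.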
row,SMILES,inhibition
1,CCCCCCN(N=O)c1ccc([N+](=O)[O-])c(N(CCCCCC)N=O)c1,Active
2,CCCCCCN(N=O)c1cccc(N(CCCCCC)N=O)c1[N+](=O)[O-],Active

# Tested on: not listed separately
# Assay: Induction of nitric oxide release in phosphate buffered saline up to 20 days by Griess reagent test
# Format: physicochemical
# Set-up: concentration or dose not given beside the values
# Details: buffer, 480 h
# Outline: as §2
row,SMILES,Activity [%]
1,CCCCCCCCCN(N=O)c1cccc(N(CCCCCCCCC)N=O)c1[N+](=O)[O-],2.32
2,CCCCCCCCN(N=O)c1ccc([N+](=O)[O-])c(N(CCCCCCCC)N=O)c1,2.63
3,CCCCCCN(N=O)c1ccc([N+](=O)[O-])c(N(CCCCCC)N=O)c1,2.34
4,CCCCCCCN(N=O)c1ccc([N+](=O)[O-])c(N(CCCCCCC)N=O)c1,2.48
5,CCCCCCCCCCN(N=O)c1cccc(N(CCCCCCCCCC)N=O)c1[N+](=O)[O-],2.6
6,CCCCCCCCN(N=O)c1cccc(N(CCCCCCCC)N=O)c1[N+](=O)[O-],2.13
7,CCCCCCCCCCN(N=O)c1ccc([N+](=O)[O-])c(N(CCCCCCCCCC)N=O)c1,3
8,CCCCCCCCCN(N=O)c1ccc([N+](=O)[O-])c(N(CCCCCCCCC)N=O)c1,2.83
9,CCCCCCN(N=O)c1cccc(N(CCCCCC)N=O)c1[N+](=O)[O-],1.85

# Tested on: not listed separately
# Assay: Nitrosation of the compound in glacial acetic acid/tetrahydrofuran after 24 to 48 hrs by IR spectroscopy analysis in presence of glutathione
# Format: physicochemical
# Details: not given
row,SMILES,Activity [%]
1,CCCCCCCCCCN(N=O)c1cccc(N(CCCCCCCCCC)N=O)c1[N+](=O)[O-],100
2,CCCCCCCCN(N=O)c1cccc(N(CCCCCCCC)N=O)c1[N+](=O)[O-],100

# Tested on: HASMC
# Assay: Antiproliferative activity against HASMC using calcein AM and ethidium homodimer-1 at <= 20 uM by LIVE/DEAD assay
# Format: functional, cell-based
# Details: Homo sapiens
# Outline: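 HASMCs in black plates were exposed for 96 h to compound at 0.1–20 µM in medium with 1% DMSO. Floating dead cells were pelleted, washed in PBS and returned to their wells. Cells were stained with Eth-1 (0.5 µM) and calcein AM (0.25 µM) for 45 min at room temperature, then read at ex/em 495/530 and 528/645 nm. Triplicate; t-test versus vehicle.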
row,SMILES,Activity
1,CCCCCCCCN(N=O)c1ccc([N+](=O)[O-])c(N(CCCCCCCC)N=O)c1,Active
2,CCCCCCN(N=O)c1ccc([N+](=O)[O-])c(N(CCCCCC)N=O)c1,Active
3,CCCCCCCN(N=O)c1ccc([N+](=O)[O-])c(N(CCCCCCC)N=O)c1,Active
4,CCCCCCCCN(N=O)c1cccc(N(CCCCCCCC)N=O)c1[N+](=O)[O-],Active
5,CCCCCCCCCCN(N=O)c1ccc([N+](=O)[O-])c(N(CCCCCCCCCC)N=O)c1,Active
6,CCCCCCCCCN(N=O)c1ccc([N+](=O)[O-])c(N(CCCCCCCCC)N=O)c1,Active
7,CCCCCCN(N=O)c1cccc(N(CCCCCC)N=O)c1[N+](=O)[O-],Active

# Tested on: not listed separately
# Assay: Nitrosation of the compound in glacial acetic acid/tetrahydrofuran after 5 to 8 hrs by IR spectroscopy analysis in presence of glutathione
# Format: physicochemical
# Details: not given
row,SMILES,Activity [%]
1,CCCCCCN(N=O)c1ccc([N+](=O)[O-])c(N(CCCCCC)N=O)c1,100
2,CCCCCCCCCN(N=O)c1ccc([N+](=O)[O-])c(N(CCCCCCCCC)N=O)c1,100

# Tested on: not listed separately
# Assay: Nitrosation of the compound in glacial acetic acid/tetrahydrofuran after 5 to 8 hrs by IR spectroscopy analysis
# Format: physicochemical
# Details: not given
row,SMILES,Activity [%]
1,CCCCCCCCN(N=O)c1ccc([N+](=O)[O-])c(N(CCCCCCCC)N=O)c1,100
2,CCCCCCN(N=O)c1ccc([N+](=O)[O-])c(N(CCCCCC)N=O)c1,100
3,CCCCCCCN(N=O)c1ccc([N+](=O)[O-])c(N(CCCCCCC)N=O)c1,100
4,CCCCCCCCCCN(N=O)c1ccc([N+](=O)[O-])c(N(CCCCCCCCCC)N=O)c1,100
5,CCCCCCCCCN(N=O)c1ccc([N+](=O)[O-])c(N(CCCCCCCCC)N=O)c1,100

# Tested on: HASMC
# Assay: Antiproliferative activity against HASMC at <= 20 uM after 96 hrs by MTT assay
# Format: functional, cell-based
# Details: Homo sapiens
# Outline: (§3)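 Serum-starved HASMCs (3000–3500 cells/well) received compound in complete SMC medium (2% FBS) with 1% DMSO at 0.1, 1, 5, 10 or 20 µM for 48 h. Fresh medium was then added and cells grew a further 48 h (96 h total). MTT 4–6 h at 37 °C, solubilized, A570 as % of medium-only control; 1% DMSO vehicle; triplicate; t-test versus vehicle.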
row,SMILES,Activity
1,CCCCCCCCN(N=O)c1ccc([N+](=O)[O-])c(N(CCCCCCCC)N=O)c1,Active
2,CCCCCCN(N=O)c1ccc([N+](=O)[O-])c(N(CCCCCC)N=O)c1,Active
3,CCCCCCCN(N=O)c1ccc([N+](=O)[O-])c(N(CCCCCCC)N=O)c1,Active
4,CCCCCCCCN(N=O)c1cccc(N(CCCCCCCC)N=O)c1[N+](=O)[O-],Active
5,CCCCCCCCCCN(N=O)c1ccc([N+](=O)[O-])c(N(CCCCCCCCCC)N=O)c1,Active
6,CCCCCCCCCN(N=O)c1ccc([N+](=O)[O-])c(N(CCCCCCCCC)N=O)c1,Active
7,CCCCCCN(N=O)c1cccc(N(CCCCCC)N=O)c1[N+](=O)[O-],Active

# Tested on: HASMC
# Assay: Antiproliferative activity against HASMC at 20 uM after 96 hrs by MTT assay
# Format: functional, Homo sapiens
# Details: not given
# Outline: as §3
row,SMILES,Activity [%]
1,CCCCCCN(N=O)c1ccc([N+](=O)[O-])c(N(CCCCCC)N=O)c1,23
2,CCCCCCN(N=O)c1cccc(N(CCCCCC)N=O)c1[N+](=O)[O-],18

# Tested on: HASMC
# Assay: Antiproliferative activity against HASMC using calcein AM and ethidium homodimer-1 at 20 uM by LIVE/DEAD assay in presence of S-2-amino-6-boronic acid
# Format: functional, cell-based
# Details: Homo sapiens
# Outline: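 HASMCs in black plates were induced with LPS/IFN-γ for 6 h, then given 20 µM donor plus 5 mM ABH for two 48 h periods. Detached cells were pelleted, washed and returned to their wells. Staining used ethidium homodimer-1 (0.5 µM) and calcein AM (0.25 µM) for 45 min at room temperature. Live cells were read at 495/530 nm and dead cells at 528/645 nm.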
row,SMILES,inhibition
1,CCCCCCN(N=O)c1ccc([N+](=O)[O-])c(N(CCCCCC)N=O)c1,Active
2,CCCCCCN(N=O)c1cccc(N(CCCCCC)N=O)c1[N+](=O)[O-],Active

# Tested on: not listed separately
# Assay: Half life of the compound in presence of glutathione
# Format: physicochemical
# Details: gsh
# Outline: as §1
row,SMILES,half-life [h]
1,CCCCCCN(N=O)c1ccc([N+](=O)[O-])c(N(CCCCCC)N=O)c1,126
2,CCCCCCCCCCN(N=O)c1cccc(N(CCCCCCCCCC)N=O)c1[N+](=O)[O-],108
3,CCCCCCCCN(N=O)c1cccc(N(CCCCCCCC)N=O)c1[N+](=O)[O-],123
4,CCCCCCCCCN(N=O)c1ccc([N+](=O)[O-])c(N(CCCCCCCCC)N=O)c1,109

# Tested on: HASMC
# Assay: Induction of nitric oxide release in HASMC at 20 uM after 60 mins by DAF-FM DA assay in presence of S-2-amino-6-boronic acid
# Format: functional, cell-based
# Details: Homo sapiens
# Outline: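 After LPS/IFN-γ induction (6 h), HASMCs were treated with 20 µM donor plus 5 mM ABH over 96 h. Cells were then loaded with DAF-FM DA (10 µM) for 60 min at room temperature in the dark, washed three times, left to de-esterify, and read at ex/em 495/515 nm.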
row,SMILES,Activity
1,CCCCCCN(N=O)c1ccc([N+](=O)[O-])c(N(CCCCCC)N=O)c1,Active
2,CCCCCCN(N=O)c1cccc(N(CCCCCC)N=O)c1[N+](=O)[O-],Active
